According to EPA's CvTdb concentration-time database:

How the values were obtained:
[1] = test system: Rat; assay: concentration in plasma after dosing; conditions: 5 min; dosed: Isoeugenol; 17 mg/kg; oral; Male; F344/N
[2] = test system: Rat; assay: concentration in plasma after dosing; conditions: dosed: Isoeugenol, 17 mg/kg, oral, Male, F344/N
[3] = test system: Rat; assay: concentration in plasma after dosing; conditions: dosed: Isoeugenol, 70 mg/kg, oral, Male, F344/N
[4] = test system: Rat; assay: concentration in plasma after dosing; conditions: 20 min; dosed: Isoeugenol; 17 mg/kg; oral; Male; F344/N
[5] = test system: Rat; assay: concentration in plasma after dosing; conditions: dosed: Isoeugenol, 17 mg/kg, oral, Female, F344/N
[6] = test system: Rat; assay: concentration in plasma after dosing; conditions: dosed: Isoeugenol, 17 mg/kg, oral, Male, F344/N; remark: listed apart in the source
[7] = test system: Rat; assay: concentration in plasma after dosing; conditions: 20 min; dosed: Isoeugenol; 17 mg/kg; oral; Male; F344/N; remark: listed apart in the source
[8] = test system: Rat; assay: concentration in plasma after dosing; conditions: 2 h; dosed: Tetralin; 20 mg/kg; iv; Female; Harlan Sprague Dawley
[9] = test system: Rat; assay: concentration in plasma after dosing; conditions: dosed: Tetralin, 20 mg/kg, iv, Female, Harlan Sprague Dawley
[10] = test system: Rat; assay: concentration in plasma after dosing; conditions: dosed: Tetralin, 2 mg/kg, iv, Male, F344
[11] = test system: Rat; assay: concentration in plasma after dosing; conditions: dosed: Tetralin, 2 mg/kg, iv, Male, F344; remark: listed apart in the source
[12] = test system: Rat; assay: concentration in plasma after dosing; conditions: dosed: Tetralin, 20 mg/kg, iv, Female, Harlan Sprague Dawley; remark: listed apart in the source
[13] = test system: Rat; assay: concentration in plasma after dosing; conditions: dosed: Tetralin, 2 mg/kg, iv, Male, Harlan Sprague Dawley
[14] = test system: Rat; assay: concentration in plasma after dosing; conditions: dosed: Tetralin, 2 mg/kg, iv, Male, Harlan Sprague Dawley; remark: listed apart in the source
[15] = test system: Rat; assay: concentration in plasma after dosing; conditions: dosed: Tetralin, 20 mg/kg, iv, Female, Harlan Sprague Dawley; remark: listed apart in the source
[16] = test system: human; assay: concentration in blood after dosing; conditions: dosed: styrene, 80 ppm, inhalation, duration: 6 hr
How it was run: (§1)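 Concentration-versus-time or amount-versus-time points were compiled from published in vivo toxicokinetic studies and from two structured collections. The studies were found by PubMed searching, classifier screening and manual review. Points were mostly digitised from plot screenshots with WebPlotDigitizer, otherwise copied from tables, and kept in the reported units. Dose, route, subject details and medium were curated by hand from each paper, and sampling and analytical methods follow each source and were often unreported.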

[17] = test system: human; assay: concentration in blood after dosing; negative times count back from the end of exposure; conditions: dosed: methylethylketone, inhalation, duration: 4 hr, male
How it was run: as §1

Work on `C/C=C/c1ccc(O)c(OC)c1` [Isoeugenol] yielded a concentration in plasma [1] of 238 ng/mL, a concentration in plasma ([2]; 10 min) of 220 ng/mL and a concentration in plasma ([2]; 3 h) of 17.2 ng/mL. It also gave a concentration in plasma ([3]; 10 min) of 850 ng/mL, a concentration in plasma ([3]; 1.5 h) of 97 ng/mL and a concentration in plasma [4] of 105 ng/mL. For the same molecule, the concentration in plasma ([5]; 5 min) was 355 ng/mL, the concentration in plasma ([5]; 1.5 h) was 52.9 ng/mL and the concentration in plasma ([6]; 0.5 h) was 130 ng/mL. For the same molecule, the concentration in plasma ([6]; 2 h) was 35.7 ng/mL and the concentration in plasma [7] was 132 ng/mL.
In the case of `c1ccc2c(c1)CCCC2` [Tetralin], the concentration in plasma [8] was 0.628 µg/g, the concentration in plasma ([9]; 0.25 h) was 10.9 µg/g and the concentration in plasma ([9]; 6 h) was 0.111 µg/g. For the same molecule, the concentration in plasma ([10]; 308 s) was 1.77 µg/g, the concentration in plasma ([10]; 4 h) was 0.00972 µg/g and the concentration in plasma ([11]; 0.09 h) was 1.33 µg/g. The concentration in plasma ([11]; 4 h) was 0.0088 µg/g, the concentration in plasma ([12]; 1 h) was 1.98 µg/g and the concentration in plasma ([12]; 24 h) was 0.0136 µg/g. For the same molecule, the concentration in plasma ([13]; 0.5033 h) was 0.192 µg/g, the concentration in plasma ([13]; 8 h) was 0.0056 µg/g and the concentration in plasma ([14]; 5 min) was 1.74 µg/g. The concentration in plasma ([14]; 4 h) was 0.00854 µg/g, the concentration in plasma ([15]; 1 h) was 0.797 µg/g and the concentration in plasma ([15]; 24 h) was 0.00536 µg/g.
In the case of `C=Cc1ccccc1` [styrene], the concentration in blood ([16]; 0.7751 h) was 429 ng/mL, the concentration in blood ([16]; 2.296 h) was 742 ng/mL and the concentration in blood ([16]; 4.093 h) was 759 ng/mL. The concentration in blood ([16]; 5.217 h) was 777 ng/mL, the concentration in blood ([16]; 6.069 h) was 904 ng/mL and the concentration in blood ([16]; 6.347 h) was 484 ng/mL. For the same molecule, the concentration in blood ([16]; 7.03 h) was 241 ng/mL, the concentration in blood ([16]; 7.933 h) was 178 ng/mL and the concentration in blood ([16]; 10.01 h) was 92.2 ng/mL. For the same molecule, the concentration in blood ([16]; 11.99 h) was 61.1 ng/mL, the concentration in blood ([16]; 14.2 h) was 52.4 ng/mL and the concentration in blood ([16]; 18.16 h) was 34.7 ng/mL. It also gave a concentration in blood ([16]; 23.1 h) of 26.7 ng/mL, a concentration in blood ([16]; 29.98 h) of 18.5 ng/mL and a concentration in blood ([16]; 46.98 h) of 10.1 ng/mL.
In the case of `CCC(C)=O` [methylethylketone], the concentration in blood ([17]; 0.1373 h, 400 ppm) was 216 µM, the concentration in blood ([17]; 0.1381 h, 200 ppm) was 70.4 µM and the concentration in blood ([17]; 0.1632 h, 25 ppm) was 2.96 µM. For the same molecule, the concentration in blood ([17]; 0.1664 h, 25 ppm) was 3.3 µM, the concentration in blood ([17]; 0.3028 h, 200 ppm) was 74.4 µM and the concentration in blood ([17]; 0.3068 h, 400 ppm) was 201 µM. For the same molecule, the concentration in blood ([17]; 0.3094 h, 200 ppm) was 54.5 µM, the concentration in blood ([17]; 0.3251 h, 25 ppm) was 2.53 µM and the concentration in blood ([17]; 0.3266 h, 25 ppm) was 2.69 µM. It also gave a concentration in blood ([17]; 28 min, 400 ppm) of 171 µM, a concentration in blood ([17]; 0.4719 h, 200 ppm) of 65.3 µM and a concentration in blood ([17]; 0.4774 h, 25 ppm) of 2.09 µM. The concentration in blood ([17]; 0.4845 h, 200 ppm) was 49.1 µM, the concentration in blood ([17]; 0.4885 h, 25 ppm) was 2.26 µM and the concentration in blood ([17]; 0.9614 h, 200 ppm) was 40.1 µM. The concentration in blood ([17]; 0.9652 h, 200 ppm) was 50.5 µM, the concentration in blood ([17]; 0.9754 h, 400 ppm) was 150 µM and the concentration in blood ([17]; 0.9842 h, 25 ppm) was 1.52 µM. It also gave a concentration in blood ([17]; 0.985 h, 25 ppm) of 1.61 µM, a concentration in blood ([17]; 1.481 h, 200 ppm) of 44.7 µM and a concentration in blood ([17]; 1.482 h, 200 ppm) of 22.9 µM. The concentration in blood ([17]; 1.484 h, 400 ppm) was 121 µM, the concentration in blood ([17]; 1.968 h, 200 ppm) was 25.4 µM and the concentration in blood ([17]; 1.969 h, 200 ppm) was 17.2 µM. For the same molecule, the concentration in blood ([17]; 1.978 h, 400 ppm) was 115 µM, the concentration in blood ([17]; 1.982 h, 25 ppm) was 0.771 µM and the concentration in blood ([17]; 1.983 h, 25 ppm) was 0.828 µM. It also gave a concentration in blood ([17]; 2.965 h, 200 ppm) of 24.3 µM, a concentration in blood ([17]; 2.966 h, 200 ppm) of 14.6 µM and a concentration in blood ([17]; 2.966 h, 400 ppm) of 98.4 µM. It also gave a concentration in blood ([17]; 2.996 h, 25 ppm) of 0.635 µM, a concentration in blood ([17]; 3 h, 25 ppm) of 0.521 µM and a concentration in blood ([17]; 3.971 h, 200 ppm) of 9.24 µM. For the same molecule, the concentration in blood ([17]; 3.974 h, 200 ppm) was 5.93 µM, the concentration in blood ([17]; 4.006 h, 25 ppm) was 0.63 µM and the concentration in blood ([17]; 4.01 h, 25 ppm) was 0.532 µM. For the same molecule, the concentration in blood ([17]; 4.323 h, 400 ppm) was 48 µM, the concentration in blood ([17]; 4.987 h, 400 ppm) was 33.2 µM and the concentration in blood ([17]; 5.414 h, 200 ppm) was 3.68 µM. The concentration in blood ([17]; 5.418 h, 200 ppm) was 2.75 µM, the concentration in blood ([17]; 7.74 h, 200 ppm) was 1.75 µM and the concentration in blood ([17]; -46 s, 400 ppm, during exposure) was 230 µM. For the same molecule, the concentration in blood ([17]; -1 min, 200 ppm, during exposure) was 93 µM, the concentration in blood ([17]; -69 s, 25 ppm, during exposure) was 4.74 µM and the concentration in blood ([17]; -83 s, 200 ppm, during exposure) was 100 µM. The concentration in blood ([17]; -122 s, 25 ppm, during exposure) was 4.68 µM, the concentration in blood ([17]; -0.7835 h, 200 ppm, during exposure) was 86.7 µM and the concentration in blood ([17]; -0.7876 h, 200 ppm, during exposure) was 88.3 µM. It also gave a concentration in blood ([17]; -1.006 h, 400 ppm, during exposure) of 215 µM, a concentration in blood ([17]; -1.012 h, 25 ppm, during exposure) of 4.01 µM and a concentration in blood ([17]; -1.022 h, 25 ppm, during exposure) of 4.44 µM. It also gave a concentration in blood ([17]; -1.508 h, 200 ppm, during exposure) of 69.5 µM, a concentration in blood ([17]; -1.527 h, 200 ppm, during exposure) of 81.5 µM and a concentration in blood ([17]; -1.994 h, 400 ppm, during exposure) of 177 µM. It also gave a concentration in blood ([17]; -2.012 h, 25 ppm, during exposure) of 3.56 µM, a concentration in blood ([17]; -2.017 h, 25 ppm, during exposure) of 3.04 µM and a concentration in blood ([17]; -2.503 h, 400 ppm, during exposure) of 162 µM. For the same molecule, the concentration in blood ([17]; -2.505 h, 200 ppm, during exposure) was 58.5 µM, the concentration in blood ([17]; -2.506 h, 200 ppm, during exposure) was 55 µM and the concentration in blood ([17]; -2.992 h, 400 ppm, during exposure) was 112 µM. The concentration in blood ([17]; -2.993 h, 25 ppm, during exposure) was 2.68 µM, the concentration in blood ([17]; -2.997 h, 25 ppm, during exposure) was 3.29 µM and the concentration in blood ([17]; -3.243 h, 200 ppm, during exposure) was 41.8 µM. It also gave a concentration in blood ([17]; -3.248 h, 200 ppm, during exposure) of 54.2 µM, a concentration in blood ([17]; -3.477 h, 400 ppm, during exposure) of 80 µM and a concentration in blood ([17]; -3.505 h, 25 ppm, during exposure) of 2.71 µM. For the same molecule, the concentration in blood ([17]; -3.508 h, 25 ppm, during exposure) was 2.38 µM, the concentration in blood ([17]; -3.661 h, 400 ppm, during exposure) was 68.3 µM and the concentration in blood ([17]; -3.67 h, 25 ppm, during exposure) was 2.79 µM. It also gave a concentration in blood ([17]; -3.681 h, 25 ppm, during exposure) of 2.14 µM, a concentration in blood ([17]; -3.739 h, 200 ppm, during exposure) of 24.1 µM and a concentration in blood ([17]; -3.827 h, 25 ppm, during exposure) of 2.22 µM. The concentration in blood ([17]; -3.83 h, 400 ppm, during exposure) was 47.8 µM, the concentration in blood ([17]; -3.835 h, 25 ppm, during exposure) was 1.85 µM and the concentration in blood ([17]; -3.993 h, 25 ppm, during exposure) was 0.263 µM. The concentration in blood ([17]; -3.994 h, 25 ppm, during exposure) was 0.18 µM.
